{"data": "Experimental data of several laboratories", "cell line": "HepG2", "effect on": "cell growth or viability", "note": "Protocols differ between the studies behind these lines."}
{"Compound": "CC(=NNC(N)=S)c1ccc(Nc2nnc(-c3ccc(Cl)cc3)c3ccccc23)cc1", "method": "MTT", "tested at": "1.25 µM", "measurement": "cell death", "value": "92.3%"}
{"Compound": "CC(=O)c1nn(-c2ccccc2Cl)/c(=N/N=C(\\C)c2ccc(NC(=O)c3ccccc3)cc2)s1", "method": "MTT", "tested at": "2.5 µM", "measurement": "viability", "value": "6.09%"}
{"Compound": "CN(C)c1cc(NC(=O)Cc2cscn2)c(O)c2c1C[C@H]1C[C@H]3[C@H](N(C)C)C(O)=C(C(N)=O)C(=O)[C@@]3(O)C(O)=C1C2=O", "method": "ATP luminescence", "time": "72 h", "measurement": "IC50", "value": "75.8 µg/mL"}
{"Compound": "CC(=NNC(=O)COc1ccc2c(C)c(Cc3ccccc3)c(=O)oc2c1C)c1ccc(Br)cc1", "method": "MTT", "tested at": "25 µg/mL", "measurement": "viability", "value": "44.2%"}
{"Compound": "O=C(C=Cc1ccccc1)Nc1ccc(Oc2nnc(-c3ccc(Cl)cc3)c3ccccc23)cc1", "method": "MTT", "tested at": "1.25 µM", "measurement": "cell death", "value": "62.6%"}
{"Compound": "COc1ccc(-c2cc(-c3ccc(C)cc3)nc3c2c(=O)n(C)c(=O)n3C)cc1OC", "method": "MTT", "time": "48 h", "measurement": "IC50", "value": "32.5 µM"}
{"Compound": "CCOC(=O)c1nn(-c2cccc(Cl)c2)/c(=N/N=C(\\C)c2ccc(NC(=O)c3ccccc3)cc2)s1", "method": "MTT", "tested at": "5 µM", "measurement": "viability", "value": "3%"}
{"Compound": "COc1ccc(-c2cc(-c3cccc(Br)c3)c3c(=O)[nH]c(=O)[nH]c3n2)cc1", "method": "MTT", "time": "48 h", "measurement": "IC50", "value": "16.2 µM"}
{"Compound": "CC(=O)Nc1ccc(Oc2nnc(-c3ccc(Cl)cc3)c3ccccc23)cc1", "method": "MTT", "tested at": "2.5 µM", "measurement": "cell death", "value": "93.5%"}
{"Compound": "CC(=O)c1nn(-c2ccc(C)cc2)/c(=N/N=C(\\C)c2ccc(NC(=O)c3ccccc3)cc2)s1", "method": "MTT", "tested at": "5 µM", "measurement": "viability", "value": "6.81%"}
{"Compound": "Cc1ccc(-c2cc(-c3ccc(Cl)cc3)c3c(=O)n(C)c(=O)n(C)c3n2)cc1", "method": "MTT", "time": "48 h", "measurement": "IC50", "value": "7.42 µM"}
{"Compound": "CC(=NNC(=O)c1ccncc1)c1ccc(Nc2nnc(-c3ccc(Cl)cc3)c3ccccc23)cc1", "method": "MTT", "tested at": "78 nM", "measurement": "cell death", "value": "3.16%"}
{"Compound": "CN(C)c1cc(NC(=O)c2ccccn2)c(O)c2c1C[C@H]1C[C@H]3[C@H](N(C)C)C(O)=C(C(N)=O)C(=O)[C@@]3(O)C(O)=C1C2=O", "method": "ATP luminescence", "time": "72 h", "measurement": "IC50", "value": "187 µg/mL"}
{"Compound": "Cc1ccc(-c2cc(-c3c(Cl)cccc3Cl)c3c(=O)[nH]c(=O)[nH]c3n2)cc1", "method": "MTT", "time": "48 h", "measurement": "IC50", "value": "42.7 µM"}
{"Compound": "CCOC(=O)c1nn(-c2cccc(Cl)c2)/c(=N/N=C(\\C)c2ccc(NC(=O)c3ccc(Cl)cc3)cc2)s1", "method": "MTT", "tested at": "78 nM", "measurement": "viability", "value": "73.1%"}
{"Compound": "O=C(Nc1ccccc1)Nc1ccc(Oc2nnc(-c3ccc(Cl)cc3)c3ccccc23)cc1", "method": "MTT", "tested at": "5 µM", "measurement": "cell death", "value": "94.9%"}
{"Compound": "C/C(=N\\N=C1/NC(=O)/C(=C\\c2ccc(F)cc2)S1)c1ccccn1", "method": "SRB", "tested at": "100 µg/mL", "time": "48 h", "measurement": "inhibition", "value": "57.6%"}
{"Compound": "CC(=NNC(=O)c1ccccc1O)c1ccc(Nc2nnc(-c3ccc(Cl)cc3)c3ccccc23)cc1", "method": "MTT", "tested at": "2.5 µM", "measurement": "cell death", "value": "62.1%"}
{"Compound": "COc1ccc(-c2cc(-c3ccc(OC)cc3)c3c(=O)n(C)c(=O)n(C)c3n2)cc1", "method": "MTT", "time": "48 h", "measurement": "IC50", "value": "17.3 µM"}
{"Compound": "CC(=O)Nc1ccc(/C(C)=N/N=c2\\sc(C(C)=O)nn2-c2ccc(C)cc2)cc1", "method": "MTT", "tested at": "10 µM", "measurement": "viability", "value": "48.8%"}
{"Compound": "O=C(Nc1ccc(Oc2nnc(-c3ccc(Cl)cc3)c3ccccc23)cc1)c1ccccc1", "method": "MTT", "tested at": "10 µM", "time": "24 h", "measurement": "viability", "value": "4.07%"}
